Screening data from PubChem BioAssay.
Sampled rows, rich in hits. Any-hit rate of the full collection: about 3.5%.
ERAP1 inh: ERAP1 (human) enzyme inhibition; Q9NZ08; recombinant ERAP1, Leu-AMC fluorescence, 60 min; inhibition, % at 10.7 µM; actives 0.15% (n = 340,000); AID 652197;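 active means mean replicate inhibition of at least 30%, or all replicates individually reaching that 30% level; inactive means mean below 30% and not every replicate reaching it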
PGC1a acetyl inh: lowers PGC1a acetylation signal in U2OS cells; AID 651687; AlphaScreen anti-acetyl-lysine; with virally co-expressed GCN5 acetyltransferase; inhibition, % at 15.6 µM; actives 0.17% (n = 350,000);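 active means every replicate shows inhibition of at least 40%; inconclusive means mean inhibition at least 40% but some replicate below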
Ecoli rRNA inh: inhibitors of bacterial rRNA selective over humanized ribosomes | E. coli WT GFP vs humanized-ribosome RFP mutants, fluorescence, 24 h; active compounds read low; DMSO median 0, no signal -100 | GFP signal change (wild-type ribosome), % (no concentration beside the values) | actives 1.6% (n = 350,000) | AID 720706;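 active means significant combined selectivity score with lowered wild-type GFP, culture density cut under 30%, mutant RFP and density less affected; inactive means any of these conditions unmet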
FGF22 binding: FGF22 (human) thermal shift binding. Q9HCT0. recombinant FGF22 thermal shift, SYPRO orange fluorescence; percent of sucrose octasulfate shift, DMSO zero. activity (Tm shift, normalised), % at 9.99 µM. actives 1.5% (n = 340,000). AID 651658;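 active means mean Tm shift, scaled 0 neutral to 100 positive control, at about 1.3% or above, every replicate too, limit read from the data; inconclusive means no clear call, values can overlap the other calls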
Target sequence (Q9HCT0 whole entry, looked up): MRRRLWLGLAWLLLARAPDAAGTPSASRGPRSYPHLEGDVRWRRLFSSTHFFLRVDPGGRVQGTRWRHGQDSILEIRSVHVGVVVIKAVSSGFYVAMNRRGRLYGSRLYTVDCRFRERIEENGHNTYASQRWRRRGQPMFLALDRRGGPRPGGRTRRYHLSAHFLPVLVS
Cneo AK release: Cryptococcus neoformans lysis via adenylate kinase release. C. neoformans lysis, adenylate kinase release luminescence, 4 h; normalised: neutral wells 0, clomiphene wells 100. actives 0.2% (n = 360,000). lysis activity, % at 15 µM;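 active means mean lysis activity across replicates of at least 80%, whatever share of replicates individually reach that level; inactive means mean lysis activity below 80%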
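Test system: log-phase Cryptococcus neoformans yeast cells; Quantity: yeast cell density of 5 × 10^6 cells/mL; Buffer or medium: YPD; Doses: single compound concentration per well; Timing: 4 h at 37 °C static, read 1 h later; Measured by: AK luminescence; Read-out basis: lysis from increased AK signal; Control set: Clomiphene as positive control.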
Env fusion inh: blocks HIV Env-driven cell-cell fusion; HeLa-JRFL Env/CEM21 cell fusion, luciferase; inhibition, % at 12.3 µM; actives 1.1% (n = 360,000); AID 651610;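 active means mean replicate inhibition score of at least 50 and every replicate individually at or above 50; inconclusive means only one of the two criteria met; inactive means mean below 50 and not all replicates reaching 50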
Each line names hits and unclear results; the compound was inactive in the other large screens.

COC(=O)c1ccc2c(c1)nc(C)n2CCO	none (no result: ERAP1 inh, Ecoli rRNA inh, FGF22 binding, Env fusion inh)
COc1ccc(N2CCN(C(=O)C3Cc4ccccc4CN3C(=O)c3ccco3)CC2)cc1 (stereo unspecified)	none (no result: Ecoli rRNA inh)
O=C(Nc1ccc(S(=O)(=O)N2CCOCC2)cc1)c1ccc(S(=O)(=O)N2CCOCC2)cc1	none (no result: PGC1a acetyl inh)
COCCNc1nnc(SCC(=O)NC(=O)c2ccccc2OC)s1	none (no result: PGC1a acetyl inh)
O=C(CNC(=O)c1cccs1)NCC(=O)OCc1ccc(Cl)cc1	none (no result: ERAP1 inh, Ecoli rRNA inh, FGF22 binding, Env fusion inh)
O=[N+]([O-])c1ccccc1N/N=C1\CC2CC=CC12 (stereo unspecified)	Ecoli rRNA inh -28.7 (no result: PGC1a acetyl inh, Cneo AK release)
CN(C)CCN1CC(C(=O)O)CC1=O (stereo unspecified)	none (no result: ERAP1 inh, Ecoli rRNA inh, FGF22 binding, Env fusion inh)
CCCCCCCCCCCCCCC(O)C[N+](C)(CCO)CCO (stereo unspecified)	ERAP1 inh 64 (no result: Cneo AK release)
CCNC(=O)COC(=O)/C=C/c1cccc([N+](=O)[O-])c1	FGF22 binding 42.9 (no result: Cneo AK release)
CC(C)COC(=O)N(C)C[C@H]1OCc2ccccc2-c2c(n(C)c3ccccc23)C(=O)N([C@H](C)CO)C[C@H]1C	none (no result: ERAP1 inh, PGC1a acetyl inh, FGF22 binding, Cneo AK release, Env fusion inh)
COc1cccc(CNc2nc3cc(-c4ccccc4)sc3c(=O)n2C)c1	Env fusion inh 63.0 (no result: Ecoli rRNA inh)
Cc1oc2c(c(C)cc3oc(=O)c(CC(=O)N[C@H](C(=O)O)C(C)C)c(C)c32)c1C	ERAP1 inh 35 (no result: PGC1a acetyl inh)
CCCc1[nH]nc2c1C(Cc1ccccc1)C(C#N)=C(N)O2 (stereo unspecified)	Env fusion inh 64 (no result: ERAP1 inh, Ecoli rRNA inh, FGF22 binding)
Cc1nn(Cc2ccccc2)c(C)c1NC(=O)CSc1nnc(-c2cc(Cl)ccc2O)n1C	Ecoli rRNA inh -19.8 (no result: Env fusion inh)
CCCc1cc(=O)oc2cc(OC(C)C(=O)NCc3ccccn3)c(Cl)cc12 (stereo unspecified)	none
CCN(c1cccc(C)c1)S(=O)(=O)c1ccc(-c2ccc(=O)[nH]n2)o1	none
O=C(CCNC(=O)c1ccccc1Cl)NCCC1=CCCCC1	Env fusion inh 58
COc1ccc2nc(NC(=O)CSc3nc(SC)ns3)sc2c1	none (no result: Cneo AK release)
COc1cccc(NC(=O)C(=O)NCCCn2ccnc2)c1	FGF22 binding 43 (no result: Cneo AK release)
CC=Cc1ccc2n(c1=O)C[C@@H]1[C@@H](CO)[C@H](C(=O)NCC)N(Cc3cccc(F)c3)[C@H]21 (mixture of isomers)	none (no result: PGC1a acetyl inh, Env fusion inh)
O=C(O)COc1ccc(/C=C/c2nc(-c3ccccc3O)n[nH]2)cc1	Ecoli rRNA inh -16.6 (no result: PGC1a acetyl inh)
CCn1c(C)nc2cc(C(=O)OC)ccc21	FGF22 binding 43 (no result: Cneo AK release)
Cc1noc(C)c1S(=O)(=O)Nc1ccc2c(c1)CC(=O)N([C@H](C)CO)C[C@H](C)[C@H](CN(C)CC1CC1)O2	none
COc1cccc(NC(=O)COc2cccc(-n3cnnn3)c2)c1	none (no result: PGC1a acetyl inh, Cneo AK release)
O=C(CN1CCCC1)Nc1ccccc1Sc1ccc(Cl)cc1	Ecoli rRNA inh -42.2 (no result: Cneo AK release)
COc1cc(CC(NC(C)=O)C(=O)NC2CCN(C(=O)c3cc(OC)c(OC)c(OC)c3)CC2)cc(OC)c1 (stereo unspecified)	FGF22 binding 42.9
CN1CC(c2ccccn2)C2(SC(=S)N(Cc3ccccc3)C2=O)C12C(=O)Nc1ccccc12 (stereo unspecified)	none (no result: ERAP1 inh, Ecoli rRNA inh, FGF22 binding)
CCNC(=O)CSc1nnc(CN2CCCCCC2=O)n1-c1ccccn1	FGF22 binding 43 (no result: Cneo AK release)
COc1ccc(S(=O)(=O)N2CCCOC2CNC(=O)C(=O)NCc2ccco2)cc1C (stereo unspecified)	FGF22 binding 44
COc1ccc(C(NC(C)=O)c2cc(Cl)c3cccnc3c2O)cc1OC (stereo unspecified)	none (no result: FGF22 binding, Cneo AK release)
CCN1C(C#N)=C(C#N)N=C(C)CC1(C)C	PGC1a acetyl inh 109 (no result: Cneo AK release)
O=C(CSc1nnc2ccc(-c3ccc(F)cc3)nn12)N1CCCC1	ERAP1 inh 34 (no result: Cneo AK release)
C[C@H](CO)N1C[C@H](C)[C@H](CN(C)S(=O)(=O)c2ccc(F)cc2)Oc2ccc(NS(=O)(=O)c3ccc(F)cc3)cc2CC1=O	none
CCOc1ccccc1C(=O)NC(C(=O)N(C)c1c(N)n(Cc2ccccc2)c(=O)[nH]c1=O)C(C)C (stereo unspecified)	none (no result: PGC1a acetyl inh, Env fusion inh)
COc1cccc(C(=O)Nc2ccc(C(=O)c3ccccc3)cc2)c1	none
COc1cc(/C=C/C(=O)OC2CC3CCC2(C)C3(C)C)ccc1O (stereo unspecified)	none (no result: Ecoli rRNA inh, Env fusion inh)
Cc1ccc(NC(=O)c2cc([N+](=O)[O-])ccc2N2CCOCC2)cc1C	none (no result: PGC1a acetyl inh)
Cc1ccc(N2CC(O)=C(c3nc4ccccc4c(=O)[nH]3)C2=N)cc1C	FGF22 binding 43.0 (no result: Cneo AK release)
O=C(Cc1ccc(Br)cc1)Nc1cccc(S(=O)(=O)N2CCOCC2)c1	Ecoli rRNA inh -30
CN(CC(=O)Nc1ccccc1Cl)C(=O)CSc1nc2ccccc2s1	Ecoli rRNA inh -25.6
NNC(=O)c1ccccc1-n1cccc1	FGF22 binding 43 (no result: Ecoli rRNA inh)
Cc1cc(NC(=O)CN2CCN(C)CC2)no1	none (no result: Cneo AK release)
CN(C)/C=C/C(=O)c1ccc(Cl)s1	FGF22 binding 45 (no result: Cneo AK release)
CCCC(=O)N1CCN(c2ccc(NC(=S)NC(=O)c3cccc(C)c3)cc2)CC1	Ecoli rRNA inh -20
CCOC(=O)CCSc1nc(N2CCOCC2)c2c(c1C#N)CC(C)(C)OC2	none (no result: PGC1a acetyl inh, Cneo AK release)
O=c1[nH]c(C2CCN(S(=O)(=O)c3ccc4c(c3)OCCO4)CC2)nc2c1nnn2Cc1c(F)cccc1Cl	none (no result: PGC1a acetyl inh)
COc1cccc(C2CC(c3ccc(C)cc3)n3nc(N)nc3N2)c1 (stereo unspecified)	Env fusion inh 66
COc1ccc([C@H]2CC(=O)C=C(c3ccc4c(c3)OCO4)C2)cc1OC	FGF22 binding 4.0 (no result: PGC1a acetyl inh)
